In series [1] the test system is Mus musculus. In words: In vivo induction of STAT1 degradation in SCID mouse xenografted with human MOLM16 cells assessed as reduction in STAT1 in tumor tissue at 50 mg/kg, iv measured after 24 hrs by immunoblotting analysis. Type of series: functional, organism-based. The essentials: (§1)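 SCID mice bearing MOLM-16 tumors given a single iv dose of 50 mg/kg or dosing vehicle. Tumor lysates immunoblotted for STAT3, STAT1 and STAT6 at time points from 1 h to at least 24 h.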
In general terms: Xenograft models place foreign cells or tissue in a host animal.

For series [2], the target named is T1, Signal transducer and activator of transcription 3 (Homo sapiens, UniProt P40763). In words: Induction of STAT3 degradation in human SUP-M2 cells incubated for 4 hrs by western blot analysis. Type of series: cell-based. The procedure, abridged: (§2)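 Cells treated 4 h with compounds across 25 nM to 100 μM; STAT proteins detected by Western blot with GAPDH as loading control; STAT3 DC50 estimated by densitometry of STAT3 relative to GAPDH. Applies to MOLM-16 for all STATs, and to SU-DHL-1 and SUP-M2 for STAT3.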
T1 sequence (P40763 whole entry): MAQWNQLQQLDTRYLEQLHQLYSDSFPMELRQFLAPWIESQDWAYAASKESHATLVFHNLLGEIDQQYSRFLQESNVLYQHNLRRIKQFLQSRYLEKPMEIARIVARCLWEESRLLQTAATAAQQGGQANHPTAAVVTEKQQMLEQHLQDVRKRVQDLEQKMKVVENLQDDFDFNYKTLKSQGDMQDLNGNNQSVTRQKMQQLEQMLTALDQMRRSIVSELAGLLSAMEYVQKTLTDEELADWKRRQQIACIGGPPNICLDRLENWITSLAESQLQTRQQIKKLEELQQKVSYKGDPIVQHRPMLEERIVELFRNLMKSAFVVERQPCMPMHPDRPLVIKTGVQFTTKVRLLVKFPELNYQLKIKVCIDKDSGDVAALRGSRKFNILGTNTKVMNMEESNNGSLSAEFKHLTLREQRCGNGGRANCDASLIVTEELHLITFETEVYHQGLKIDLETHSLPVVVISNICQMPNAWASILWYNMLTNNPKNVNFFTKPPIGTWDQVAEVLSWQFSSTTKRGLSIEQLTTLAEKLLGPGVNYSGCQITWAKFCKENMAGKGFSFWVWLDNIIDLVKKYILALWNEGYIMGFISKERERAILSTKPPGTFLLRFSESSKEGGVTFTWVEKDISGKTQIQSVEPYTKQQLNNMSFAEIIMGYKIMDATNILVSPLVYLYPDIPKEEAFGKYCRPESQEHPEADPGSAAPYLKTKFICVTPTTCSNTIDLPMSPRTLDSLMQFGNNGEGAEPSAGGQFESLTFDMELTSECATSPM

Series [3] deals with Mus musculus. The series can be described thus: In vivo induction of STAT3 degradation in SCID mouse xenografted with human MOLM16 cells assessed as reduction in total STAT3 level in tumor tissue at 50 mg/kg, iv measured after 24 hrs by immunoblotting analysis. Type of series: functional, organism-based. The procedure, abridged:
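SCID mice bearing MOLM-16 or SU-DHL-1 xenografts given a single iv dose of 50 mg/kg or dosing vehicle. Tumor lysates immunoblotted for p-STAT3 Y705 and total STAT3 at time points up to 48 h (MOLM-16) and 24 h (SU-DHL-1).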

Series [4] is described as follows: Stability of the compound in complete cell culture medium measured upto 100 hrs by LC/MS/MS analysis. The format is physicochemical. The essentials:
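Compound incubated at 37 °C in the cell culture media used for cellular assays; percentages of parent and conversion products determined at time points up to 96 h.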

For series [5], the target named is T1, Signal transducer and activator of transcription 3. The series can be described thus: Induction of STAT3 degradation in human MOLM-16 cells assessed as decrease in STAT3 level at 1 uM incubated for 4 hrs by proteomic analysis. The format is cell-based. As to conditions: MOLM16. The procedure, abridged: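 MOLM-16 cells treated with 1 or 10 μM for 4 h. Protein levels measured by quantitative proteomics across more than 7000 proteins.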

Series [6] concerns the target T2, Signal transducer and activator of transcription 4 (Homo sapiens, UniProt Q14765).
T2 sequence (Q14765 whole entry): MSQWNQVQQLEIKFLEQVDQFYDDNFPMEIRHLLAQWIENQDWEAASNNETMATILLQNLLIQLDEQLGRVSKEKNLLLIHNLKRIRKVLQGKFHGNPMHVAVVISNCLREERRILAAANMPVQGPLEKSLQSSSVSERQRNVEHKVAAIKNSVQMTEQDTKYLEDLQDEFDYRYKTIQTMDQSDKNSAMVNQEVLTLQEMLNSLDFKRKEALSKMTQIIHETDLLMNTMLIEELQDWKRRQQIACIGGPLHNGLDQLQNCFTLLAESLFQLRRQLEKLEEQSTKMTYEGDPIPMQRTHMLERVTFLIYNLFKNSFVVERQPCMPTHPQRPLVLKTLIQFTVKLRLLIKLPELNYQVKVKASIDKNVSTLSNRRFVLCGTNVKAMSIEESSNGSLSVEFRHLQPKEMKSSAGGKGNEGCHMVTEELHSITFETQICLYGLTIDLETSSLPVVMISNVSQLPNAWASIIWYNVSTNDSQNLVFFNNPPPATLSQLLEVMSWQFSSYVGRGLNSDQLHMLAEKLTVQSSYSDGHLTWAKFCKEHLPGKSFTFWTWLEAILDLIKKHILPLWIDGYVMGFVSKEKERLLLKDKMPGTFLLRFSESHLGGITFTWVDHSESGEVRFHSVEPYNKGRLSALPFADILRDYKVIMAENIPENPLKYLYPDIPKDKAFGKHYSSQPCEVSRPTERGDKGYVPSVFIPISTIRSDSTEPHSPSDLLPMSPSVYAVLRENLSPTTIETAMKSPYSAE
The series can be described thus: Binding affinity to human recombinant STAT4 assessed as dissociation constant incubated for 15 mins by biolayer interferometry. The essentials:
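Biolayer interferometry with recombinant human STAT1, STAT2, STAT3, STAT4, STAT5A, STAT5B or STAT6 proteins containing their SH2 domain. Compound run in 2× serial dilutions from 200 nM. Kd taken from steady-state fitting of equilibrium responses against concentration using a 1:1 binding model.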

Series [7] deals with T3, Protein cereblon/Signal transducer and activator of transcription 2 (Homo sapiens) (UniProt Q96SW2+P52630). In words: Protac activity at CRBN/STAT2 in human SU-DHL-1 cells […] at 0.25 to 100 uM incubated for 4 hrs by Western blot analysis. The format is cell-based. Conditions: dose lower 0.25 µM. For orientation: A western blot detects proteins with antibodies after separation by electrophoresis.
T3 sequence (P52630 whole entry, looked up): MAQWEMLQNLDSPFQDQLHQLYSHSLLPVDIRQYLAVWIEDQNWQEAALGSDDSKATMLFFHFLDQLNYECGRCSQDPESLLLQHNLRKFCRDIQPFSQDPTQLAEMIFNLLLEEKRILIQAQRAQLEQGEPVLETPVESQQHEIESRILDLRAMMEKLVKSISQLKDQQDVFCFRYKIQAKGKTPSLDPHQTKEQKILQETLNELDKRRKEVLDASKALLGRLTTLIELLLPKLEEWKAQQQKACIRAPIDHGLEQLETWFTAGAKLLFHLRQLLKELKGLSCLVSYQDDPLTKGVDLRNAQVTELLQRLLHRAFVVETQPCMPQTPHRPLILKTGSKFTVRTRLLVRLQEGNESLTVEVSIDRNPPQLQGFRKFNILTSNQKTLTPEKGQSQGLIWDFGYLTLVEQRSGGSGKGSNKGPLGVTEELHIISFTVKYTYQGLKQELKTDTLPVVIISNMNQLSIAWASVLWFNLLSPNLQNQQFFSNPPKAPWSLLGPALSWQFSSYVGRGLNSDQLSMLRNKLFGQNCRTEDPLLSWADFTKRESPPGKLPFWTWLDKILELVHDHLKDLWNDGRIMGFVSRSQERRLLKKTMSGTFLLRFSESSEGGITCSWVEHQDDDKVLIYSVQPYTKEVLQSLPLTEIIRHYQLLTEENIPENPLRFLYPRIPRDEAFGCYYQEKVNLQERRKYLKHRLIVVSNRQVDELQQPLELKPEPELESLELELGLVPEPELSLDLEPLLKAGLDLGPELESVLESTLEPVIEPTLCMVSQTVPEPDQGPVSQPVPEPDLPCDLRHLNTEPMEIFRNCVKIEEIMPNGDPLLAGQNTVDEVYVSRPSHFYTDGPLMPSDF
T3 sequence (Q96SW2 whole entry, looked up): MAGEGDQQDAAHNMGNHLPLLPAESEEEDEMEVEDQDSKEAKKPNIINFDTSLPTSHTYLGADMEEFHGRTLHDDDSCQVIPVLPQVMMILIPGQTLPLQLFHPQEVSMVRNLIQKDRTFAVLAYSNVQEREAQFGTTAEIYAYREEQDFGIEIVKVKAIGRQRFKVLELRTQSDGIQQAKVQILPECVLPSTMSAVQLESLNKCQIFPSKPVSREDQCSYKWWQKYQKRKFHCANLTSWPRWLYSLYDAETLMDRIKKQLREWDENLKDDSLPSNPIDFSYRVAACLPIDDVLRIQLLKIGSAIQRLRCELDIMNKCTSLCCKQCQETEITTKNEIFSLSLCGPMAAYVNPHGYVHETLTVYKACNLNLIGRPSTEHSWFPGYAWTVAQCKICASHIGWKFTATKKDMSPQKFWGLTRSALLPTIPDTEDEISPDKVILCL

Series [8] deals with T4, Protein cereblon/Signal transducer and activator of transcription 6 (Homo sapiens) (UniProt P42226+Q96SW2). In words: In vivo protac activity at CRBN/STAT6 degradation in SCID mouse xenografted with human MOLM16 cells assessed as reduction in STAT6 in tumor tissue at 50 mg/kg, iv measured after 24 hrs by immunoblotting analysis. The format is functional, organism-based. The essentials:
as §1

Series [9] deals with Protein cereblon/Signal transducer and activator of transcription 5A (Homo sapiens) (UniProt P42229+Q96SW2). In words: Protac activity at CRBN/STAT5 in human SU-DHL-1 cells […] at 0.25 to 100 uM incubated for 4 hrs by Western blot analysis. The format is cell-based. Conditions: dose lower 0.25 µM.
Sequence of Protein cereblon/Signal transducer and activator of transcription 5A (Homo sapiens) (P42229 whole entry, looked up): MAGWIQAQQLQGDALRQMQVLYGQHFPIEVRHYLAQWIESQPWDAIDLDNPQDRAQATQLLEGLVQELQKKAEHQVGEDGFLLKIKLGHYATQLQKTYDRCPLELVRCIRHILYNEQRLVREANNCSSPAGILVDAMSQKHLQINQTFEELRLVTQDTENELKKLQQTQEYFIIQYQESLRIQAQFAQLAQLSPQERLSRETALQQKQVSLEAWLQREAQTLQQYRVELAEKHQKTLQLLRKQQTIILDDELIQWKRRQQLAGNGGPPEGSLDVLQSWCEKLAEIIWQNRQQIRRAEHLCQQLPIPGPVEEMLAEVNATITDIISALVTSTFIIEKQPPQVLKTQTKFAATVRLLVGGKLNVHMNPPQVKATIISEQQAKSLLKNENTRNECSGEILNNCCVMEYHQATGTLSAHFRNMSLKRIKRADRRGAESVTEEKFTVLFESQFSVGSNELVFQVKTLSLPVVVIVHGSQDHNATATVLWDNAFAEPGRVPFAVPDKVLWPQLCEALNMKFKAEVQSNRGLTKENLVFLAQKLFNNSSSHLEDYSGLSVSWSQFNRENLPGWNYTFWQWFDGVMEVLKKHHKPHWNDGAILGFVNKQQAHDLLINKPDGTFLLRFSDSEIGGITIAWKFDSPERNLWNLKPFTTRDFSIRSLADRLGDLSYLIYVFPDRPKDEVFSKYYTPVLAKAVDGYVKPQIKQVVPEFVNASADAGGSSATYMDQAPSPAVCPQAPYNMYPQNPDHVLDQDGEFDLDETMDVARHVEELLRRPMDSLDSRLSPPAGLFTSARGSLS
Sequence of Protein cereblon/Signal transducer and activator of transcription 5A (Homo sapiens) (Q96SW2 whole entry, looked up): as the sequence (Q96SW2 whole entry, looked up) above
Series [10] can be described thus: Stability of compound in buffer pH 8 assessed as conversion to (2-(((5S,8S,10aR)-8-(((S)-5-amino-1-(benzhydrylamino)-1,5-dioxopentan-2-yl)carbamoyl)-3-(8-(2-(2,6-dioxopiperidin-3-yl)-1-oxoisoindolin-4-yl)oct-7-ynoyl)-6-oxodecahydropyrrolo[1,2-a][1,5]diazocin-5-yl)carbamoyl)-1H-indole-5-carbonyl)phosphonic acid by measuring half life at 37 degC by LC/MS/MS analysis. Type of series: physicochemical. The procedure, abridged: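 SD-36 incubated in pH 8 buffer at 37 °C; percentages of parent and hydrolysis products followed over time; half-life of conversion derived from the time course.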

The target in series [11] is T3, Protein cereblon/Signal transducer and activator of transcription 2 (Homo sapiens). The series can be described thus: Protac activity at CRBN/STAT2 in human SUP-M2 cells […] at 0.25 to 100 uM incubated for 4 hrs by Western blot analysis. The format is cell-based. As to conditions: SUPM2, dose lower 0.25 µM.
Series [12] deals with T4, Protein cereblon/Signal transducer and activator of transcription 6 (Homo sapiens). In words: Protac activity at CRBN/STAT6 in human MOLM16 cells assessed as STAT6 degradation at 0.25 to 100 uM incubated for 4 hrs by Western blot analysis. The format is cell-based. As to conditions: dose 0.25-100 µM. The essentials:
as §2

The target of series [13] is Protein cereblon/Signal transducer and activator of transcription 1-alpha/beta (Homo sapiens) (UniProt P42224+Q96SW2). The series can be described thus: Protac activity at CRBN/STAT1 in human MOLM16 cells assessed as STAT1 degradation at 0.25 to 100 uM incubated for 4 hrs by Western blot analysis. The format is cell-based. Conditions: dose 0.25-100 µM. The essentials:
as §2

pKd: −log10 of the molar value. Active and inactive are the calls of the source. The rule behind the calls is not given here. Bounds are passed on as bounds.

T4 sequence (P42226 2-847 limits assumed): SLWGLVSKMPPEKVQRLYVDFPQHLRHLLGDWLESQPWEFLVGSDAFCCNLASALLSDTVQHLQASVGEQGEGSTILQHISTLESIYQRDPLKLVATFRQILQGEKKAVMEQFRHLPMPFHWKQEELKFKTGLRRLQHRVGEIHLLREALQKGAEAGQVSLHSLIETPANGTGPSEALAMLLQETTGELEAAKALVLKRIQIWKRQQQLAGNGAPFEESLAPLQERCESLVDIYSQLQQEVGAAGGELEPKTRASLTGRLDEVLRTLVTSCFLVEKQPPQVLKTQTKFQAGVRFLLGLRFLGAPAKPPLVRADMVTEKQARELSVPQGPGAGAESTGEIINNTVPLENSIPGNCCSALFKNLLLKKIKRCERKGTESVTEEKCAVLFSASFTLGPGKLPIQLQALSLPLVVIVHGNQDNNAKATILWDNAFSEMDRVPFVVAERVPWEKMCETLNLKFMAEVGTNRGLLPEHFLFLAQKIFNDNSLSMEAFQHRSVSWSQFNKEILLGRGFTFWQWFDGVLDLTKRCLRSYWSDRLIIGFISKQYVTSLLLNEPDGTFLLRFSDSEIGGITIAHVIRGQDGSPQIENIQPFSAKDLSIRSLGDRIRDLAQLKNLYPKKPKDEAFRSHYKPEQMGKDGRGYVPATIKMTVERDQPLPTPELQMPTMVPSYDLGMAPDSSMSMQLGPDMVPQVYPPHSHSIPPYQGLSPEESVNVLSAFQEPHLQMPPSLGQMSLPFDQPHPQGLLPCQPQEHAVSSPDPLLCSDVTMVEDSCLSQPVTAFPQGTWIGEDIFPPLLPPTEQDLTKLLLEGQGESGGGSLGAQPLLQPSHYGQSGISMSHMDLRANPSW
T4 sequence (Q96SW2 whole entry partner): as the sequence (Q96SW2 whole entry, looked up) above

Turning to `NC(=O)CC[C@H](NC(=O)[C@@H]1CC[C@@H]2CCN(C(=O)CCCCCC#Cc3cccc4c3CN(C3CCC(=O)NC3=O)C4=O)C[C@H](NC(=O)c3cc4cc(C(=O)P(=O)(O)O)ccc4[nH]3)C(=O)N21)C(=O)NC(c1ccccc1)c1ccccc1` (stereo partly drawn), the result with Mus musculus [1] was inactive. The same compound yielded a DC50 in series [2] of 1200 nM. In addition, the outcome (in the series with Mus musculus [3]; in series [5]) was Active. In addition, the Stabilty result in series [4] is listed as “Stable”. Further, the pKd in series [6] was below 8.00.
On to `NC(=O)CC[C@H](NC(=O)[C@@H]1CC[C@@H]2CCN(C(=O)CCCCCC#Cc3cccc4c3CN(C3CCC(=O)NC3=O)C4=O)C[C@H](NC(=O)c3cc4cc(C(F)(F)P(=O)(O)O)ccc4[nH]3)C(=O)N21)C(=O)NC(c1ccccc1)c1ccccc1` (stereo partly drawn), for which the outcome in series [7], in [8], in series [9], in series [11], in [12] and in series [13] was inactive. Further, the t1/2 in [10] is 4 h.

By DC50 is commonly meant the midpoint of the concentration-degradation curve. The low end stands for a more potent degrader, the high end for a less potent degrader. As a reminder, the pKd is the negative decadic logarithm of the Kd, by convention in mol/L.

The values are drawn from ChEMBL document CHEMBL4706770, “SD-91 as A Potent and Selective STAT3 Degrader Capable of Achieving Complete and Long-Lasting Tumor Regression” (ACS Med Chem Lett, 2021).
